Screening data as filed in PubChem BioAssay.
Rtt109 Vps75 = blocks Candida albicans Rtt109/Vps75 acetyltransferase activity; Q5AAJ8; purified Rtt109/Vps75, ThioGlo CoA-SH fluorescence, 4 h; inhibition, % at 34.9 µM; 330,000 tested, 0.16% active;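 active = inhibition of at least 50% in every replicate; inconclusive = best replicate reaches 50% inhibition but some replicates fall short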
Target sequence (Q5AAJ8 whole entry, looked up): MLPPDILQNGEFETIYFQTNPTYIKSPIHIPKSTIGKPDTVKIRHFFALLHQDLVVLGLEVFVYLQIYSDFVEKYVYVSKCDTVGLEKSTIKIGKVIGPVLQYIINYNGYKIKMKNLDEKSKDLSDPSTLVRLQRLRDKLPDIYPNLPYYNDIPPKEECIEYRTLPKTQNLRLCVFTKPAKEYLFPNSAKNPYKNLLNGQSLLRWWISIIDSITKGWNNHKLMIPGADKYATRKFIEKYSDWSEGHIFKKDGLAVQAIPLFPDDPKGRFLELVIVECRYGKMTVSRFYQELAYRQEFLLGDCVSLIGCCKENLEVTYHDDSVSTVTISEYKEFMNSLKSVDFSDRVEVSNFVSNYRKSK
ALR H2O2 inh = inhibitors of human sulfhydryl oxidase ALR; P55789; purified ALR, DTT oxidation, H2O2 HRP-luminol luminescence; inhibition, % (concentration not given with the values); 290,000 tested, 3.8% active; AID 485317;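 active = mean replicate inhibition above about 79%, with every replicate also reaching it, limit read from the data; inconclusive = only one of the two criteria met; inactive = mean below limit and not every replicate reaching it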
HDAC3 inh = blocks human histone deacetylase 3. inhibition, % at 8.3 µM. O15379. recombinant HDAC3, fluorogenic peptide/trypsin coupled, fluorescence. 320,000 tested, 0.15% active. AID 2718; in the data active = inhibition above about 26%, passing the limit was not always enough; inconclusive = no clear call, values can overlap the other calls
PfM18AAP inh-1 = PfM18AAP enzyme inhibition; recombinant PfM18AAP, H-Glu-NHMec fluorogenic cleavage; inhibition, % at 7.35 µM; 290,000 tested, 1.2% active;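 active = inhibition above the campaign mean inhibition over all tested compounds plus 3 SD, cut at about 28% in these data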
UCH37 DUB inh = human UCH37 deubiquitinating enzyme inhibition; purified proteasome/UCH37, Ub-AMC cleavage fluorescence; 330,000 tested, 0.33% active; inhibition, % (no concentration beside the values); Q9Y5K5;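 active = mean inhibition over replicate wells above about 20%, limit read from the data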
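system = Proteasome-associated human UCH37 deubiquitinase | amount = 0.15 nM proteasome as dispensed | medium = pH 7.4 Tris-HCl (50 mM) with ovalbumin, ATP-MgCl2, DTT | incubation = 30 min preincubation with enzyme, 25 min cleavage at room temperature | detection = AMC fluorescence 355/460 nm | read-out basis = percent inhibition | controls = no-proteasome and no-compound wells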
FAS TE block = blocks the thioesterase domain of human fatty acid synthase. recombinant FAS-TE, OMFH fluorogenic substrate, fluorescence endpoint. inhibition, % at 15 µM. 360,000 tested, 0.67% active. AID 602261;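 active = compounds whose normalised, plate-corrected inhibition of enzyme fluorescence in the single-dose primary screen is 50% or more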
PfM18AAP inh-2 = PfM18AAP inhibition, confirmation; inhibition, % at 7.35 µM; shares compounds with PfM18AAP inh-1; recombinant PfM18AAP, H-Glu-NHMec fluorogenic cleavage; 2,400 tested, 28% active; AID 2170;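 active = mean inhibition over replicate wells above the hit cutoff set for the earlier primary screen, cut at about 29% in these data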
CTSL1 counter = Cathepsin L (human) inhibition, confirmation; shares compounds with PfM18AAP inh-1; purified cathepsin L1, Z-Leu-Arg-MCA fluorescence; 2,400 tested, under 10 active; inhibition, % at 5.96 µM;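 active = average inhibition across replicates above the hit cutoff set in the earlier primary screen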
Target sequence (P07711 whole entry, looked up): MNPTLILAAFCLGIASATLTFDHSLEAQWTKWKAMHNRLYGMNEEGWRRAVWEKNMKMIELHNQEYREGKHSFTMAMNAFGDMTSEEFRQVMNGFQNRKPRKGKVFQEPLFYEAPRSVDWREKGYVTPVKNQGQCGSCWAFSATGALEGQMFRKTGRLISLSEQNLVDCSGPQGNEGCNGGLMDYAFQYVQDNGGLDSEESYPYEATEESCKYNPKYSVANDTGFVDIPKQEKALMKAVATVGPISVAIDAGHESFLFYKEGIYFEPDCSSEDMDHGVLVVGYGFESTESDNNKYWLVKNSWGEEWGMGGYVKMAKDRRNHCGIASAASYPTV
Numbers stand for hits. This is a sample that favours compounds with a hit; in the whole collection about 4.6% have one here.

Results for Cn1cccc1-c1cc(C(=O)NN=Cc2cccc(O)c2)[nH]n1 ?
UCH37 DUB inh: inactive

What do the screens show for `Cc1cc(O)c(-c2cc(O)c(C)cc2O)cc1O`?
Rtt109 Vps75: inactive; ALR H2O2 inh: inactive; HDAC3 inh: inactive; PfM18AAP inh-1: 71.2; UCH37 DUB inh: inactive; FAS TE block: inactive; PfM18AAP inh-2: 51.2; CTSL1 counter: inactive

How did COc1ccc(N(C(=O)/C=C/c2ccc(OC)c(OC)c2)C2=CC3CCC(C2)N3C)cc1 (stereo unspecified) do in these assays?
Rtt109 Vps75: inactive; ALR H2O2 inh: inactive; HDAC3 inh: inactive; PfM18AAP inh-1: inactive; UCH37 DUB inh: inactive; FAS TE block: inactive

What do the screens show for `S=c1[nH]nc(C2CCCCC2)n1N=Cc1ccccc1`?
UCH37 DUB inh: inactive

Results for COc1cc(/C=N/Nc2nncn2N)ccc1OCc1c(C)no[n+]1[O-] ?
Rtt109 Vps75: inactive; ALR H2O2 inh: inactive; HDAC3 inh: inactive; PfM18AAP inh-1: 51.4; FAS TE block: inactive; PfM18AAP inh-2: inactive; CTSL1 counter: inactive

What do the screens show for `O=C(CCN1CCOCC1)N1CCCC(Nc2ccc(F)cc2)C1` (stereo unspecified)?
Rtt109 Vps75: inactive; ALR H2O2 inh: inactive; HDAC3 inh: inactive; PfM18AAP inh-1: inactive; UCH37 DUB inh: inactive; FAS TE block: inactive

How did O=C(NC1CCC(O)CC1)c1ccc(-c2ccc([N+](=O)[O-])cc2)o1 (stereo unspecified) do in these assays?
Rtt109 Vps75: inactive; ALR H2O2 inh: inactive; HDAC3 inh: inactive; PfM18AAP inh-1: 33.4; UCH37 DUB inh: inactive; FAS TE block: inactive; PfM18AAP inh-2: inactive; CTSL1 counter: inactive

Results for NNc1nc2cc3c(cc2s1)OCCO3 ?
Rtt109 Vps75: inactive; ALR H2O2 inh: 99.2; HDAC3 inh: inactive; PfM18AAP inh-1: 51.9; UCH37 DUB inh: inactive; FAS TE block: inactive; PfM18AAP inh-2: inactive; CTSL1 counter: inactive

How did Cc1ccc(OCC(=O)Nc2ccc(S(=O)(=O)Nc3ccccn3)cc2)c(C)c1 do in these assays?
Rtt109 Vps75: inactive; ALR H2O2 inh: inactive; HDAC3 inh: inactive; PfM18AAP inh-1: inactive; UCH37 DUB inh: inactive; FAS TE block: inactive

How did Cc1oc(-c2ccc(Cl)cc2)nc1CS(=O)CC(=O)NCCCN1CC(C)CC(C)C1 (stereo unspecified) do in these assays?
Rtt109 Vps75: inactive; ALR H2O2 inh: inactive; HDAC3 inh: inactive; PfM18AAP inh-1: inactive; UCH37 DUB inh: inactive; FAS TE block: inactive

Results for CC(=NNC(=O)CN1CCN(Cc2ccccc2Cl)CC1)c1cccnc1 ?
UCH37 DUB inh: inactive

What do the screens show for `CC1CCc2c(sc(NC(=O)CCC(=O)O)c2C(=O)NC2CC2)C1` (stereo unspecified)?
Rtt109 Vps75: inactive; ALR H2O2 inh: inactive; HDAC3 inh: inactive; PfM18AAP inh-1: 41; UCH37 DUB inh: inactive; FAS TE block: inactive; PfM18AAP inh-2: inactive; CTSL1 counter: inactive

What do the screens show for `COC(=O)C(=NOCc1ccc(C#N)cc1)c1c(C)nn(C)c1C`?
UCH37 DUB inh: inactive

How did O=S(=O)(c1ccc(Br)cc1)N1CCN=C1SCc1cccnc1 do in these assays?
Rtt109 Vps75: inactive; ALR H2O2 inh: inconclusive; HDAC3 inh: inactive; PfM18AAP inh-1: inactive; UCH37 DUB inh: inactive; FAS TE block: inactive

How did Oc1ccc(-c2csc(Nc3ncccn3)n2)cc1O do in these assays?
Rtt109 Vps75: inactive; PfM18AAP inh-1: 65; UCH37 DUB inh: inactive; FAS TE block: inactive; PfM18AAP inh-2: 53; CTSL1 counter: inactive

What do the screens show for `O=C(CC=NOCc1ccc([N+](=O)[O-])cc1)Nc1ccc(Cl)cc1`?
UCH37 DUB inh: inactive

What do the screens show for `COC(=O)CN(n1cnnc1)S(=O)(=O)c1ccccc1`?
Rtt109 Vps75: inactive; ALR H2O2 inh: inactive; HDAC3 inh: inactive; PfM18AAP inh-1: 78; UCH37 DUB inh: inactive; FAS TE block: inactive; PfM18AAP inh-2: 85; CTSL1 counter: inactive

What do the screens show for `Oc1ccccc1N=Cc1c(O)ccc2oc3c(c12)CCCC3`?
Rtt109 Vps75: inactive; HDAC3 inh: inactive; PfM18AAP inh-1: 39.1; FAS TE block: inactive; PfM18AAP inh-2: inactive; CTSL1 counter: inactive

What do the screens show for `CCOc1cc(C=NNC(=O)c2cccnc2)ccc1OCC(N)=O`?
UCH37 DUB inh: inactive

Results for COc1ccc(Br)cc1CNc1ccc(O)cc1 ?
Rtt109 Vps75: inactive; ALR H2O2 inh: 98.3; HDAC3 inh: inactive; PfM18AAP inh-1: 42.0; UCH37 DUB inh: inactive; FAS TE block: inactive; PfM18AAP inh-2: inactive; CTSL1 counter: inactive

What do the screens show for `COC(=O)C(C)Sc1nnc(Cc2cc(=O)[nH]c(=O)[nH]2)n1-c1cccc(OC)c1` (stereo unspecified)?
Rtt109 Vps75: inactive; ALR H2O2 inh: inactive; HDAC3 inh: inconclusive; PfM18AAP inh-1: inactive; UCH37 DUB inh: inactive; FAS TE block: inactive

Results for N=c1c(C(=O)NCc2ccco2)cc2c(=O)n3ccccc3nc2n1C1CCCC1 ?
Rtt109 Vps75: inactive; ALR H2O2 inh: inactive; HDAC3 inh: inactive; PfM18AAP inh-1: 36; UCH37 DUB inh: inactive; FAS TE block: inactive; PfM18AAP inh-2: inactive; CTSL1 counter: inactive

Results for Cc1cc(C)nc(SCC(=O)c2cc3ccccc3oc2=O)n1 ?
Rtt109 Vps75: inactive; ALR H2O2 inh: 93; HDAC3 inh: inactive; PfM18AAP inh-1: 40; UCH37 DUB inh: inactive; FAS TE block: inactive; PfM18AAP inh-2: inactive; CTSL1 counter: inactive

How did Cc1cc(C=NNC(=O)Cn2c3ccccc3c(=O)c3ccccc32)c(C)n1-c1ccccc1 do in these assays?
UCH37 DUB inh: inactive

Results for Cc1c(C=Nn2cnnc2)c2ccccc2n1CCOc1ccccc1 ?
UCH37 DUB inh: inactive

How did O=C(CON=Cc1cccc([N+](=O)[O-])c1)NC1CCCCC1 do in these assays?
UCH37 DUB inh: inactive

Results for Cc1ccc(-c2csc(NC(=O)COc3ccc(N(C)S(=O)(=O)c4ccc(C)cc4)cc3)n2)cc1 ?
Rtt109 Vps75: inactive; ALR H2O2 inh: inactive; HDAC3 inh: inactive; PfM18AAP inh-1: inactive; UCH37 DUB inh: inactive; FAS TE block: inactive

How did CCc1c(O)c(-c2ccccc2)c(=O)n(-c2ccccn2)c1-c1ccccc1 do in these assays?
Rtt109 Vps75: inactive; ALR H2O2 inh: inactive; HDAC3 inh: inactive; PfM18AAP inh-1: 39.2; UCH37 DUB inh: inactive; FAS TE block: inactive; PfM18AAP inh-2: inactive; CTSL1 counter: inactive

How did O=c1[nH]c(/C=C\c2ccc(O)c(O)c2)nc(O)c1[N+](=O)[O-] do in these assays?
Rtt109 Vps75: inactive; ALR H2O2 inh: 98.9; HDAC3 inh: inactive; PfM18AAP inh-1: 77.9; FAS TE block: inactive; PfM18AAP inh-2: 75.8; CTSL1 counter: inactive

Results for Cc1cccc(OCCSc2nc(N)cc(N)n2)c1 ?
Rtt109 Vps75: inactive; ALR H2O2 inh: inactive; HDAC3 inh: inactive; PfM18AAP inh-1: 42.4; UCH37 DUB inh: inactive; FAS TE block: inactive; PfM18AAP inh-2: inactive; CTSL1 counter: inactive

Results for CCN1CCc2c(sc(NC(=O)c3ccc(S(=O)(=O)N(CC)c4ccccc4)cc3)c2C(N)=O)C1 ?
Rtt109 Vps75: inactive; ALR H2O2 inh: inactive; HDAC3 inh: inactive; PfM18AAP inh-1: 36; FAS TE block: inactive; PfM18AAP inh-2: inactive; CTSL1 counter: inactive

Results for COc1cc(C=NNC(=O)CCC(=O)Nc2ccc(Br)cc2)ccc1O ?
UCH37 DUB inh: inactive
